Shown are actives, neighbours in structure and some others; about 3.8% of the full set was active somewhere.
MC4R antagonist: blocks human MC4R cAMP signaling | P32245 | MC4R-expressing cells, MTII-stimulated cAMP, LANCE TR-FRET | inhibition, % at 6.5 µM | actives 0.48% (n = 360,000);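 active = inhibition above its plate's cutoff, the mean of tested wells on that plate plus 3 SD, cut at about 29% in these data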;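 also: 0% = Melanotan II alone and 100% = Melanotan II plus saturating MCL0020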
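System: U2OS-MC4R stable cell line; Technique: Eu-cAMP/anti-cAMP TR-FRET, emission 671 nm; Repeats: single well per compound; Also added: Melanotan II; Dosing: one concentration, 6.5 µM nominal; Schedule: 30-min compound, 1-h challenge, 1-h detection, room temperature.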
ANO1 activ: activators or potentiators of mouse TMEM16A chloride channel. HEK293 TMEM16A/YFP-H148Q/I152L, iodide quench fluorescence; hits give low values. AID 623877. B-score at 10 µM. actives 0.3% (n = 340,000);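 active = fluorescence-ratio B-score plate-corrected deviation score at least 3 library SD below zero, with starting fluorescence score within 5 deviations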;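 also: channel opened by trigger with iodide after compound preincubation; score built on the fluorescence ratio of max minus min over baseline; more negative score means more quench and so TMEM16A activation or potentiation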
Target sequence (Q8BHY3 whole entry, looked up): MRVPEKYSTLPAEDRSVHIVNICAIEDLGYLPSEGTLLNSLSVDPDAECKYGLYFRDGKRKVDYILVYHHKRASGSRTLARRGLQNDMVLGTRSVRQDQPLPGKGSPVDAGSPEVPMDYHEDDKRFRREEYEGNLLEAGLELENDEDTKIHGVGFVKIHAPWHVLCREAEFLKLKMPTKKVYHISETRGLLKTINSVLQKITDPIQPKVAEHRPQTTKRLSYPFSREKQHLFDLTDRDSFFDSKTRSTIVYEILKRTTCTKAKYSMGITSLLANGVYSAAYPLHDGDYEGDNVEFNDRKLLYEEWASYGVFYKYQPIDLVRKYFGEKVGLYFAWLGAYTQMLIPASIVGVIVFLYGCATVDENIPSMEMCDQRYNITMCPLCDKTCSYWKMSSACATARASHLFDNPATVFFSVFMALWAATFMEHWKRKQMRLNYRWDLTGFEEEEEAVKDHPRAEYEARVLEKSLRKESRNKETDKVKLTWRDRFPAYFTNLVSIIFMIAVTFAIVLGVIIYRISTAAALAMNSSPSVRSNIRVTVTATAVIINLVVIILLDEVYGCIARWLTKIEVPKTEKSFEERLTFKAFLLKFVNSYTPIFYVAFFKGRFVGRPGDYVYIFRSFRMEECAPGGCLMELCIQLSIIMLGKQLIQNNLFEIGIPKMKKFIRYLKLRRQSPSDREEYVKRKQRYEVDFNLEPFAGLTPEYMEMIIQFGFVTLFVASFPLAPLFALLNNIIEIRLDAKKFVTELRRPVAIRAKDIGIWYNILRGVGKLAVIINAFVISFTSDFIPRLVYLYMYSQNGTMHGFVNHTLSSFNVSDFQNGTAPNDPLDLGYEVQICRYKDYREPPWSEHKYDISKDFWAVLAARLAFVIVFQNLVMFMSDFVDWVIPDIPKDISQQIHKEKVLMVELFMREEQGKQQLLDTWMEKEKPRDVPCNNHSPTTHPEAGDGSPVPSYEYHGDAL
ANO1 block: inhibitors of mouse TMEM16A calcium-activated chloride channel | normalized B-score (activity score, 25-100; higher = stronger inhibition) at 10 µM | HEK293 TMEM16A/YFP iodide influx fluorescence, ionomycin | Q8BHY3 | actives 1.2% (n = 310,000) | AID 588511;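 active = ratio plate-corrected score three or more library SD toward inhibition, starting fluorescence score within five deviations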;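 also: score derived from kinetic fluorescence span divided by baseline fluorescence per well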
Beta cell apopt: blocks beta cell apoptosis. INS-1E cytokine-induced death, ATP luminescence, 48 h; percent of positive-control rescue, neutral wells zero. actives 0.8% (n = 300,000). protection from apoptosis, % (concentration not given with the values);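 active = Every replicate reaches about 75%, or at least half do and their mean reaches it too, limit read from the data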;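 also: 0% = cytokine-treated negative control wells and 100% = positive control rescue; higher means more ATP so stronger rescue from cytokine killing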
MC4R barr agon: agonists of human melanocortin 4 receptor (MC4R) beta-arrestin; P32245; U2OS MC4R beta-arrestin complementation, luminescence; percent of melanotan II response, DMSO zero; activation, % at 8.9 µM; actives 0.98% (n = 360,000); AID 540308;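 active = activation above a per-plate cutoff, the mean activation of sample wells on that plate plus 3 SD, cut at about 8% in these data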
CSC inhib: cancer stem cell inhibition. cancer stem cell-like cells viability, luminescence. inhibition, % at 7.5 µM. actives 1.1% (n = 300,000). AID 2717; in the data active = inhibition above about 75%; tested in HMLE shEcad cells
cAMP nonselect: U2OS forskolin cAMP inhibition counter-screen. inhibition, % at 6.5 µM. shares compounds with MC4R antagonist. parental U2OS, LANCE TR-FRET. actives 26% (n = 1,600);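 active = mean inhibition over triplicates above the low-control well mean plus 3 SD, set per campaign, cut at about 13% in these data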;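 also: signal is single emission at 671 nm which falls as cellular cAMP rises; 0% = forskolin-stimulated wells and 100% = buffer without forskolin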
MC4R cAMP antag: human MC4R cAMP antagonism confirmation; MC4R-expressing cells, MTII-stimulated cAMP, TR-FRET; actives 27% (n = 1,600); shares compounds with MC4R antagonist; inhibition, % at 6.5 µM; in the data active = inhibition above about 29%;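 also: 0% = agonist stimulated wells alone and 100% = agonist stimulated wells plus saturating reference antagonist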
* hit, by the source's call; i = inactive; x = no result shown; ! = not confirmed by another sample.

SMILES	MC4R antagonist	ANO1 activ	ANO1 block	Beta cell apopt	MC4R barr agon	CSC inhib	cAMP nonselect	MC4R cAMP antag
Cc1cc2[nH]c3ccccc3c2c(C)n1	-7.7	i	i	6.3	0.6	-1.3	x	x
CCOC(=O)c1c(NC(=O)C[n+]2ccc(N(C)C)cc2)sc(C)c1C	29.6*	i	i	44.8	-1.4	6.5	0.9	-2.1
S=c1[nH]ncn2c1cc1oc3ccccc3c12	33.6*	i	i	-1.3	-1.8	-8.8	22.3*	41.1*
Cc1[nH]c(C)c(C(=O)/C=C/c2ccc([N+](=O)[O-])cc2)c1C	31.2*	i	i	-6.4	-2.5	-0.4	10.8	31.2*
COC(=O)c1ccc(CN2CCc3ccc(NC(=O)c4ccncc4)cc3C2)cc1	29.0*	i	100*	-0.6	0.3	11.5	3.2	-1.2
COc1ccc(OCC(=O)NNC(=O)Nc2cccc(Cl)c2)cc1	9.8	i	i	-5.6	-1.1	-4.4	x	x
CCCCN(C)C(=O)c1nc2ccccn2c1CN1CCC[C@H]1CO	2.8	i	i	4.3	-2.4	-9.4	x	x
Clc1ccc(-c2nnc(-c3ccc(Br)cc3)c(N3CCSCC3)n2)cc1	6.1	i	i	x	-2.4	-3.9	x	x
COc1ccccc1-c1csc(C(O)c2cccc(Cl)c2)n1 (stereo unspecified)	1.6	x	x	x	2.2	x	x	x
O=C(CCNC(=O)c1ccco1)NCc1ccc(F)cc1	2.6	i	x	-2.7	-0.2	-10.5	x	x
COc1ccc(C(=O)N/N=C\C(C)=C\c2ccccc2)cc1OC	-2.3	i	i	19.3	-1.7	45.2	x	x
CCc1sc(C(=O)N(CCOC)c2c(N)n(Cc3ccccc3)c(=O)[nH]c2=O)cc1C	-2.2	x	x	x	-1.8	x	x	x
N#CCCN(C(=O)COC(=O)c1cc(=O)c2ccccc2o1)c1ccccc1	12.8	i	x	1.3	0.4	-14.7	x	x
COc1ccc(CC(=O)Oc2ccc(F)c(F)c2)cc1S(=O)(=O)N1CCOCC1	34.6*	i	i	-0.6	-1.0	-0.1	13.1	18.5
COCCN(C(=O)COC(=O)c1ccc(Br)o1)c1c(N)n(Cc2ccccc2)c(=O)[nH]c1=O	7.4	x	x	x	0.4	x	x	x
CN(C)CCCNc1nc2cc(-c3cnn(Cc4ccccc4)c3)sc2c(=O)n1C	-1.7	x	x	x	-0.1	x	x	x
COc1ccccc1-c1cccc([C@@H]2C[C@H]3[C@H](CON3C)CN2C(=O)CCc2ccccc2)c1	2.6	x	x	x	-1.3	x	x	x
COc1ccc(NC(=O)C[C@H]2C(=O)N(c3ccc(OC)cc3)C[C@@H]2CSC)cc1	8.5	x	x	x	-1.1	x	x	x
CCN(Cc1ccccc1)C(=O)CC(=O)N(CC)Cc1ccccc1	-1.8	i	i	x	2.2	18.9	x	x
CCOC(=O)CC1C(=O)NCCN1C(=S)Nc1ccccc1 (stereo unspecified)	28.6*	i	i	2.4	1.7	-8.9	-7.4	-22.5
Cc1cc2oc(C(=O)N(Cc3ccccc3)C3CCS(=O)(=O)C3)cc(=O)c2cc1Cl (stereo unspecified)	30.0*	i	i	10.1	1.0	-8.1	0.8	10.9
COC(=O)C[C@H]1C[C@H]2c3cc(NS(=O)(=O)c4ccc(OC)cc4)ccc3O[C@H]2[C@H](CO)O1	7.8	x	x	x	1.5	x	x	x
O=C(COc1ccccc1)NCc1ccco1	7.1	i	x	x	-0.2	x	x	x
Cc1ccc(S(=O)(=O)N2CCN(C(=O)CSc3ccc(Cl)cc3)CC2)cc1	4.5	i	i	0.1	2.3	12.4	x	x
O=C1CCC(=O)N1CC1CC2CCC1C2 (stereo unspecified)	36.8*	i	i	5.6	0.5	7.5	1.3	-2.1
SMILES	MC4R antagonist	ANO1 activ	ANO1 block	Beta cell apopt	MC4R barr agon	CSC inhib	cAMP nonselect	MC4R cAMP antag
COc1ccc(Cn2c(O)c(C=Nc3ccccc3C(=O)O)c3ccccc3c2=O)cc1	31.9*	i	i	-1.2	0.3	21.3	9.1	9.8
O=C(COC(=O)c1ccccc1O)Nc1cccc(S(=O)(=O)N2CCCC2)c1	5.4	i	x	-0.8	-1.4	-12.1	x	x
C/C(=N\NS(=O)(=O)c1ccc(C)cc1)c1cc2ccccc2oc1=O	29.6*	i	i	1.5	3.3	2.9	4.3	11.1
Cc1c(C(=O)NCCSCc2ccccc2)cccc1[N+](=O)[O-]	35.1*	i	i	3.9	0.3	-5.1	2.6	-4.7
CCN1CCN(C(=O)c2cc(S(=O)(=O)Nc3ccc(S(C)(=O)=O)cc3)ccc2Cl)CC1	30.4*	i	i	-2.6	1.9	-9.4	-10.5	-27.4
O=C(CSc1nc2ccccc2s1)Nc1ccc(Cl)c(C(=O)O)c1	0.9	i	i	-5.4	0.7	-2.5	x	x
O=C(COC(=O)c1ccccc1C(=O)c1ccc(Cl)c([N+](=O)[O-])c1)NC1CCCCCC1	63.8*	i	i	3.6	-3.0	-6.3	12.1	30.5*
Cc1cccc(N(C(=O)CNC(=O)c2ccco2)C(C(=O)NCC2CCCO2)c2ccccc2)c1 (stereo unspecified)	0.5	i	i	-2.9	1.5	-5.7	x	x
CCOC(=O)c1cccc2c1-c1ccccc1/C2=N/O	0.5	i	i	-9.7	0.2	34.8	x	x
COc1cc(-c2cc(NC(C)=O)c3ncc(-c4ccc(C(C)=O)cc4)n3c2)cc(OC)c1OC	29.1*	x	x	x	8.7*	x	0.8	12.3
Cc1cc2nnc(SCC(=O)N3CCCCCC3)n2c(N)n1	29.3*	i	i	-2.1	-1.5	4.1	0.1	-11.7
Cn1ccc2ccc(C3=CC(=O)C[C@H](c4ccc(F)cc4)C3)cc21	3.5	i	x	-16.7	-0.9	39.5	x	x
O=C(c1ccc(S(=O)(=O)Nc2ccccc2F)cc1)N1CCN(c2ccccc2O)CC1	10.7	i	i	2.3	-0.6	8.9	x	x
CC(=O)Nc1nc(C2CC2)cc(-c2ccccc2)c1C#N	35.4*	i	i	x	-1.2	-6.6	1.3	0.3
O=C(NNc1c2ccccc2nc2ccccc12)c1ccc(Cl)cc1	33.0*	i	i	34.3	-0.9	13.5	-1.9	-23.8
Cc1cc2nc[nH]c2cc1[N+](=O)[O-]	28.7*	i	i	-7.7	-0.2	3.7	5.1	2.0
CC(=O)c1ccccc1C(=O)N1CCCC(CNC(=O)c2ccc(F)cc2)C1 (stereo unspecified)	3.1	x	x	x	-2.0	x	x	x

Assay outcomes (PubChem)
